# Bioassay records as filed in PubChem BioAssay.
# This is a sample that favours compounds with a hit; in the whole collection about 3.7% have one here.
# DENV2 CPE rescue: inhibitors of DENV2 cytopathic effect, primary screen, cell-based, plate reader, single concentration. 350,000 compounds, 1.7% hits. DENV2-infected cells, cytopathic effect rescue. CPE inhibition, % at 9.99 µM; in the data active means CPE inhibition above about 20%, passing the limit was not always enough; inconclusive means no clear call, values can overlap the other calls; tested in BHK-21 cells;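 further: 0% = median of neutral control wells and 100% = median of positive control wells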
# ERAP1 HTS inh: human ERAP1 aminopeptidase inhibitors, primary screen, biochemical, single point, plate reader; 340,000 compounds, 0.15% hits; AID 652197, 2013; inhibition, % at 10.7 µM; recombinant ERAP1, Leu-AMC fluorescence, 60 min;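 active means mean replicate inhibition of at least 30%, or all replicates individually reaching that 30% level; inactive means mean below 30% and not every replicate reaching it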;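 further: 0% = neutral control wells and 100% = L-leucinethiol positive control wells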
# F508del corr: F508del CFTR correction, initial screen, CFBE line, single point. CFBE cells, YFP halide quenching; stimulated with forskolin plus potentiator P3; % fluorescence drop versus neutral controls. activity (quench increase), % at 7.58 µM. 350,000 compounds, 0.36% hits;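 active means mean added fluorescence quench of at least 8% versus neutral control, with both replicates also reaching 8%; inconclusive means only one of the mean or replicate conditions met; inactive means mean below 8% and not both replicates reaching 8%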;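 further: cells transiently co-express mutant CFTR-F508del with the halide-sensitive YFP; corrector assay measuring rescue of mutant channel to the surface after 24 h compound exposure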
# FGF22 binding: binders of human FGF22 protein, primary screen, FGF22 synaptogenesis inhibitor project, biophysical, thermal shift, single point | 340,000 compounds, 1.5% hits | recombinant FGF22 thermal shift, SYPRO orange fluorescence; percent of sucrose octasulfate shift, DMSO zero | activity (Tm shift, normalised), % at 9.99 µM;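 active means mean Tm shift, scaled 0 neutral to 100 positive control, at about 1.3% or above, every replicate too, limit read from the data; inconclusive means no clear call, values can overlap the other calls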
# Target sequence (Q9HCT0 whole entry, looked up): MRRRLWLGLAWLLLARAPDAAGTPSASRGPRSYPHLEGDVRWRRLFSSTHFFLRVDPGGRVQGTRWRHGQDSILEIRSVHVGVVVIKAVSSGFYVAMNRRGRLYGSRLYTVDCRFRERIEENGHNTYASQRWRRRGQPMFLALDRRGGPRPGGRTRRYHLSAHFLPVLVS
# E-selectin induc: E-selectin induction in HUVECs, primary screen, imaging, HUVEC, immunofluorescence imaging, single point. normalized: neutral wells 0, TNF-alpha wells 100. activation, % at 7.58 µM. P16581. 260,000 compounds, 0.37% hits;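 active means mean E-selectin-positive cell signal at least 10% of the positive control, reached in at least 60% of replicates, without over 20% cell loss; inconclusive means no rule given, readout overlaps actives, possibly toxicity-flagged; inactive means the rest, including those meeting only one limit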
#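 Test system: HUVEC | Signal: Immunofluorescence imaging | Read-out: Percent E-selectin-positive cells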
# Starred values were filed as active, the others as inactive; ? = inconclusive; · = not tested or not shown.
SMILES,DENV2 CPE rescue,ERAP1 HTS inh,F508del corr,FGF22 binding,E-selectin induc
COc1cc2c(cc1NC(=O)COC(=O)/C=C/c1ccc([N+](=O)[O-])cc1)oc1ccccc12,-2,1,-3,41,0
COc1ccc2c3c([nH]c2c1)[C@@H](CO)N(C(=O)c1ccc(F)cc1)CC31CN(C)C1,-9,·,-1,0,0
C[C@@H]1CCCCO[C@H](CN(C)S(=O)(=O)c2cn(C)cn2)[C@@H](C)CN([C@@H](C)CO)C(=O)c2cc(N(C)C)ccc2O1,-2,2,0,0,0
COc1ccc(NC(=O)N2CC[C@@H]3[C@@H](CO)N(C)c4ccc(Br)cc4[C@@H]32)cc1,54*,1,-3,0,0
O=C1C=CC2(O[C@H](c3ccccc3)[C@@H](c3ccccc3)O2)[C@H](Sc2ccccc2O)C1,-5,33*,-12,0,0
CCc1nc(C)cn1S(=O)(=O)c1ccc2c(c1)OCCO2,12,1,8.9*,1,3
C/C(=N/NC(=O)c1cc(-c2ccc(Br)s2)[nH]n1)c1ccco1,4,-3,-1,1.4*,·
COc1ccc(NC(=O)CSc2nnc(Cc3cccs3)n2C)cc1,-6,5,10*,0,0
O=C1NC(=O)C(Cc2cccc(Oc3ccccc3)c2)S1 (stereo unspecified),4,-4,-1,0,0
CC(=O)N/C(=C\c1ccccc1)C(=O)OCC(=O)NC1CCCC1,21*,-1,0,0,·
C[C@@H]1CN([C@@H](C)CO)C(=O)c2cccc(NC(=O)c3cnccn3)c2O[C@@H]1CN(C)C(=O)Nc1ccc(C(F)(F)F)cc1,4,-2,-1,0,·
Cc1noc(C)c1NC(=O)Nc1ccc2c(c1)C(=O)N([C@@H](C)CO)C[C@H](C)[C@@H](CN(C)C(=O)Nc1ccc(C(F)(F)F)cc1)OCCCC[C@@H](C)O2,-5,0,-3,0,0
NS(=O)(=O)Oc1ccccc1,52*,2,-1,0,0
COc1ccc(CNC(=O)C2CC(c3cc(C(F)(F)F)cc(C(F)(F)F)c3)=NO2)cc1 (stereo unspecified),·,·,1,·,0
COc1ccc(C(=O)/C=C/C(=O)N(Cc2ccccc2OC)C(C(=O)NC2CCCCC2)c2ccncc2)c(O)c1 (stereo unspecified),·,·,·,·,3
C/C=C/c1ccc([C@H]2[C@@H](CNS(C)(=O)=O)N(CC3CCCC3)[C@H]2CO)cc1,51*,3,1,0,0
COc1ccc(CC2(c3ccccc3)NC(=O)NC2=O)cc1 (stereo unspecified),4,2,0,43*,0
COc1ccc2c3c(n(C)c2c1)[C@H](CO)N(CC1CCCC1)CC31CN(C(=O)Nc2ccccc2)C1,5,0,1,·,0
COCC#Cc1ccc2c(c1)O[C@@H](CN(C)Cc1ccccc1)[C@@H](C)CN([C@H](C)CO)S2(=O)=O,-8,3,-1,0,0
COc1cccc(-n2c(Cc3cc(=O)[nH]c(=O)[nH]3)nnc2SCC(=O)N2CCCCCC2)c1,69*,-1,0,0,·
CC(C)(C)NCC(O)COc1ccc(Br)cc1 (stereo unspecified),·,-5,0,44*,·
COc1ccc(NC(=O)Nc2ccc3c(c2)C(=O)N([C@H](C)CO)C[C@@H](C)[C@@H](CN(C)S(=O)(=O)c2ccc(F)cc2)OCCCC[C@@H](C)O3)cc1,-5,2,3,-1,·
CCC(=O)N1[C@H](CO)[C@H](c2ccc(C3=CCCC3)cc2)[C@@H]1CNC(=O)CN(C)C,16,·,4,·,0
COc1ccc(NC(=O)N(C)C[C@@H]2Oc3ncc(C#Cc4ccc(F)cc4)cc3C(=O)N([C@H](C)CO)C[C@@H]2C)cc1,63*,-1,-2,0,0
Cc1ccc(S(=O)(=O)Nc2cc(C)cc(CCNC=O)c2C)cc1,2,-3,9.6*,0,0
SMILES,DENV2 CPE rescue,ERAP1 HTS inh,F508del corr,FGF22 binding,E-selectin induc
CC(NC(=O)Nc1ccc(Cl)cc1)C1CCCO1 (stereo unspecified),-5,-1,0,43*,·
C[C@@H]1CN([C@H](C)CO)C(=O)c2cccc(NC(=O)Nc3ccc(F)cc3)c2O[C@H]1CN(C)Cc1ccc(C(F)(F)F)cc1,·,-1,2,0,2
C[C@@H]1CCCCO[C@@H](CN(C)Cc2ccc(C(F)(F)F)cc2)[C@@H](C)CN([C@@H](C)CO)C(=O)c2cc(NS(=O)(=O)c3ccc(Cl)cc3)ccc2O1,3,2,2,0,0
C[C@H]1CN([C@@H](C)CO)C(=O)c2cc(-c3cccnc3)cnc2O[C@@H]1CN(C)C(=O)c1cccc(F)c1,-4,1,0,0,0
C[C@@H]1CCCCO[C@H](CN(C)C(=O)Nc2ccc(C(F)(F)F)cc2)[C@H](C)CN([C@H](C)CO)C(=O)c2cc(NS(=O)(=O)c3ccccc3)ccc2O1,77*,-5,1,0,0
Cc1ccsc1/C=N/NC(=O)c1cccnc1,-3,4,-1,0,4
COc1ccc2[nH]c(=O)c(C(c3nnnn3CC3CCCO3)N3CCCCC3)cc2c1 (stereo unspecified),1,-1,-1,43*,·
CCCOC(=O)c1ccc(O)cc1,26*,-3,0,0,·
CCC(=O)N1CC2(C1)[C@H](c1ccc(-c3cccc(F)c3)cc1)[C@H](CO)N2CC1CC1,-2,1,0,0,0
C[C@H](CO)N1C[C@H](C)[C@H](CN(C)Cc2ccncc2)Oc2c(NS(=O)(=O)c3cn(C)cn3)cccc2C1=O,7,-1,-1,0,-1
Cc1ccc(S(N)(=O)=O)c(C)c1N1CCCC1=O,1,1,-1,44*,·
O=C(NC(=S)Nc1cccc2cc(O)ccc12)c1ccco1,44*,5,1,0,12
COc1ccc(-c2nc(NCCCN(C)C)c3ccccc3n2)cc1,30*,-1,5,0,·
CC=Cc1ccc2n(c1=O)C[C@H]1[C@H](CO)[C@@H](C(=O)NCc3ccccn3)N(CCC)[C@@H]21 (mixture of isomers),0,·,-2,·,1
COc1ccccc1C(=O)Nc1cc(C)on1,7,-3,-8,0,·
